# Measured values published in ChEMBL document CHEMBL1921743, “Design, synthesis, biophysical and biological studies of trisubstituted naphthalimides as G-quadruplex ligands” (Bioorg Med Chem, 2011).
# Activity calls are given as the source filed them. The rule behind the calls is not given here.
# Experiments:
# Nucleic Acid [1] = experiment: Binding affinity to human telomeric AGGG(TTAGGG)3 quadruplex assessed as fluorescence quenching at 10 uM after 3 mins by fluorescence titration method; format: nucleic-acid assay
# Method in brief: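 Ligand held at 10 µM (final 2% DMSO) in K-phosphate/70 mM KCl buffer, pH 7.0, 25 °C, titrated with 100–160 µM annealed quadruplex in 5–10 µL additions, ≥3 min equilibration each. Emission recorded 400–600 nm. Fraction free ligand from the change in emission maximum, plotted against quadruplex concentration and fitted for Kb and n; ≥3 experiments.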
# Nucleic Acid [2] = experiment: Binding affinity to human telomeric AGGG(TTAGGG)3 quadruplex in first binding event at 480 to 640 uM every 300 to 400 secs at pH 7 by isothermal titration calorimetry analysis; format: nucleic-acid assay
# Method in brief: (§1)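 Isothermal titration calorimetry at 25 °C, pH 7.0 (20 mM K phosphate, 70 mM KCl, 0.1 mM EDTA). Quadruplex annealed 90 °C for 5 min, slow-cooled, held 24 h at 4 °C, used at 30–40 µM. Ligand 480–640 µM, 5–10 µL injections every 300/400 s, 25–50 injections. First injection discarded; dilution heat subtracted; multiple-sites fit gives Kb for each sequential event.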
# Nucleic Acid [3] = experiment: Binding affinity to human telomeric AGGG(TTAGGG)3 quadruplex in second binding event at 480 to 640 uM every 300 to 400 secs at pH 7 by isothermal titration calorimetry method; format: nucleic-acid assay; method in brief: as §1
# Nucleic Acid [4] = experiment: Binding affinity to satellite DNA by UV titration method method; format: nucleic-acid assay
# Nucleic Acid [5] = experiment: Binding affinity to human telomeric AGGG(TTAGGG)3 quadruplex after 4 secs by circular dichroism spectroscopy analysis; format: nucleic-acid assay
# Nucleic Acid [6] = experiment: Binding affinity to human telomeric AGGG(TTAGGG)3 quadruplex assessed as melting temperature at 1:1 compound to DNA ratio at pH 7 by UV-visible spectrophotometer analysis; format: nucleic-acid assay
# Method in brief: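 UV melting of 25 µM annealed quadruplex alone or with ligand at 1:1 or 2:1 ligand/DNA, pH 7.0 K-phosphate/KCl buffer. Absorbance at 295 nm, 20–85 °C, heating at 0.5 °C/min, 1 mm path. Tm taken as mean ± SD of at least three runs.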
# [7] = molecular target: Telomerase reverse transcriptase (Homo sapiens) (UniProt O14746); experiment: Inhibition of telomerase in human A549 cells after 72 hrs by ELISA based TRAP assay; format: cell-based
# Method in brief: (§2)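 A549 cells exposed to compound at several concentrations for 72 h. Extracts (1–3 × 10^5 cell equivalents) run in a TRAP PCR-ELISA: P1-TS extension 20 min at 25 °C, then 30 PCR cycles, with an internal standard. Telomerase activity comes from elongation products; Taq activity from internal-standard amplification. Heat-inactivated extract serves as negative control. Triplicates, mean ± SEM, paired t-test.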
# [8] = molecular target: Telomerase reverse transcriptase (Homo sapiens) (UniProt O14746); experiment: Inhibition of telomerase in human A549 cells at 5 uM after 72 hrs by ELISA based TRAP assay; format: cell-based; method in brief: as §2
# [9] = molecular target: DNA polymerase I, thermostable (Thermus aquaticus) (UniProt P19821); experiment: Inhibition of Thermus aquaticus taq polymerase at 10 to 100 uM after 72 hrs by ELISA based TRAP assay; method in brief: as §2
# M14 = experiment: Cytotoxicity against human M14 cells after 5 days by MTT assay; format: functional, cell-based; conditions: for IC50: M14, 120 h
# Method in brief: (§3)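 Cells kept in RPMI-1640 with 10% FCS, 2 mM glutamine and gentamycin, 37 °C, 5% CO2. Seeded at 1000–3000/well, attached 24 h, then given 0.1–100 µM drug for 5 days; 0.2% DMSO controls. MTT added for 4 h, formazan dissolved in acidified isopropanol, A570 read. Eight replicates per point. IC50 read graphically from growth curves; mean ± SD of three experiments.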
# A549 = experiment: Cytotoxicity against human A549 cells after 5 days by MTT assay; format: functional, cell-based; conditions: for IC50: A549, 120 h; method in brief: as §3
# NIH3T3 [10] = experiment: Cytotoxicity against mouse NIH/3T3 cells after 5 days by MTT assay; format: cell-based; conditions: NIH3T3, 120 h
# Method in brief: (§4)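 Mouse embryo fibroblasts grown with bovine calf serum in place of fetal serum. Plated at 1000–3000/well, attached 24 h, then exposed to 0.1–100 µM drug at 37 °C for 5 days alongside 0.2% DMSO controls. MTT for 4 h, acidified isopropanol, A570 read. Eight replicates per point; IC50 taken graphically, mean ± SD of three experiments.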
# [11] = molecular target: Telomerase reverse transcriptase (Homo sapiens) (UniProt O14746); experiment: Inhibition of telomerase in human A549 cells at 0.05 to 100 uM after 72 hrs by ELISA based TRAP assay; format: cell-based; method in brief: as §2
# [12] = molecular target: DNA polymerase I, thermostable (Thermus aquaticus) (UniProt P19821); experiment: Inhibition of Thermus aquaticus taq polymerase at 0.5 to 100 uM after 72 hrs by ELISA based TRAP assay; method in brief: as §2
# Nucleic Acid [13] = experiment: Binding affinity to duplex DNA d(CGCGAATTCGCG)2 duplex at pH 7 by isothermal titration calorimetry method; format: nucleic-acid assay
# Method in brief: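 ITC at 298 K. Ligand dissolved in the DNA buffer (20 mM potassium phosphate, 70 mM KCl, 0.1 mM EDTA, pH 7.0). 480–640 µM ligand injected in 5–10 µL aliquots into 30–40 µM annealed duplex every 300 or 400 s, 25–50 injections, stirring 150 rpm. Heats corrected for ligand dilution; isotherms fitted for Kb, ΔH and n.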
# NIH3T3 [14] = experiment: Cytotoxicity against mouse NIH/3T3 cells assessed as growth inhibition at 0.1 to 100 uM after 5 days by MTT assay; format: cell-based; conditions: nih3t3, 120 h; method in brief: as §4
# [15] = molecular target: DNA polymerase I, thermostable (Thermus aquaticus) (UniProt P19821); experiment: Inhibition of Thermus aquaticus taq polymerase at 0.1 to 50 uM after 72 hrs by ELISA based TRAP assay; method in brief: as §2
# Chain of DNA polymerase I, thermostable (Thermus aquaticus) (P19821 whole entry): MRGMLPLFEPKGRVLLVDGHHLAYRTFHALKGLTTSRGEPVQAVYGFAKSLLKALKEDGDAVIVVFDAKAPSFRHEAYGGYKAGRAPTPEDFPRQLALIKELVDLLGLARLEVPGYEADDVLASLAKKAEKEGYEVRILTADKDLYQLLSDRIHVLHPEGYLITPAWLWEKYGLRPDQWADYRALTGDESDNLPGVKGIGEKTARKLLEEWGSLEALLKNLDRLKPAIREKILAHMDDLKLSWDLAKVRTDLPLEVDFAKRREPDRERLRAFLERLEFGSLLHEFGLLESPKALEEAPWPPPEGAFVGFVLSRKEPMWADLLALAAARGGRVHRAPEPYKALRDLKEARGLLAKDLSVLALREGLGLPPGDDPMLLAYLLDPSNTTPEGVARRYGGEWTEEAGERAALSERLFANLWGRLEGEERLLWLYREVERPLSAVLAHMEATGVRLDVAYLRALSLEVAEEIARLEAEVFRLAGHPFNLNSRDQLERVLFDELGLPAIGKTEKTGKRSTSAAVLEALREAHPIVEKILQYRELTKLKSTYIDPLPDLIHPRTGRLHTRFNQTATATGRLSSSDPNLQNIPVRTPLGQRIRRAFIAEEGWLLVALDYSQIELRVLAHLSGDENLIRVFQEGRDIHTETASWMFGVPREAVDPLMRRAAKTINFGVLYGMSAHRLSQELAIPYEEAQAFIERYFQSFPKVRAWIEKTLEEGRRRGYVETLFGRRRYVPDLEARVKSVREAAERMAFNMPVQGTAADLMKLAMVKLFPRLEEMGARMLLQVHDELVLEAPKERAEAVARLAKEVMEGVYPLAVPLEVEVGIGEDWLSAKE
# Chain of Telomerase reverse transcriptase (Homo sapiens) (O14746 whole entry): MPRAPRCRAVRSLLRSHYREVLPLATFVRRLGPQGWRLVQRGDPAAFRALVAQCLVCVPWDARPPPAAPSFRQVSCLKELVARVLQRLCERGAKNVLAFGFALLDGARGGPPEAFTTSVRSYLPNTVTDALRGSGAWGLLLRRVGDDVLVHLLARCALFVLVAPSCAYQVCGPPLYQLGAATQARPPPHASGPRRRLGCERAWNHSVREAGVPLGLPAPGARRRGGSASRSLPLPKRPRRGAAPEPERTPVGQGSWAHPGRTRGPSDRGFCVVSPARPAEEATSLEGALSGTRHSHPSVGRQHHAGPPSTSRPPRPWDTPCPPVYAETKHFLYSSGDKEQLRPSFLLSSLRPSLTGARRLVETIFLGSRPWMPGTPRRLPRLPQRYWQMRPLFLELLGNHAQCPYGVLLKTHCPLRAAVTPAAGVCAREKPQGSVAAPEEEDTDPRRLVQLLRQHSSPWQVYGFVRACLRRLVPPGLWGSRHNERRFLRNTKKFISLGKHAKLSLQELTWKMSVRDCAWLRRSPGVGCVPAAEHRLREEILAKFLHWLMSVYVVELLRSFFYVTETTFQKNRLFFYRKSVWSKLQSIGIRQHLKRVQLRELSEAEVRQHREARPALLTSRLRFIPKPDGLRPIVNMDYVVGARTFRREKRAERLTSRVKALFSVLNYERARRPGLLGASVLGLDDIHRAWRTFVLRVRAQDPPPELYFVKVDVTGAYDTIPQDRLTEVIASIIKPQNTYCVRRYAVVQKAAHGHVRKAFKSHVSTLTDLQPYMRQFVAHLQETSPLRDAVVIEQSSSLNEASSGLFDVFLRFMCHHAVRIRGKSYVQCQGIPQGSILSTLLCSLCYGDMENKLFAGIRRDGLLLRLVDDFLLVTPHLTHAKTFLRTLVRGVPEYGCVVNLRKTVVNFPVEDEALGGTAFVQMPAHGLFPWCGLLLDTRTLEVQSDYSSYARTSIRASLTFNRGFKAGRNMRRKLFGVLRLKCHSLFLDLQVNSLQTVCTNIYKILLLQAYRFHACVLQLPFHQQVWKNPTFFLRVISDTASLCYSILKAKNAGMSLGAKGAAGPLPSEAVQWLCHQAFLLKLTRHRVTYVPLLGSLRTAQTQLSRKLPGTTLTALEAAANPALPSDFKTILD
Structure (SMILES),Kb (Nucleic Acid [1]) [×10⁵ /M],Kb (Nucleic Acid [2]),Activity (Nucleic Acid [5]),Tm (Nucleic Acid [6]) [°C],inhibition [7],growth inhibition (GI) (M14),IC50 (M14) [µM],growth inhibition (GI) (A549),IC50 (A549) [µM],other results
O=C(CCN1CCCC1)Nc1cc2c3c(cc(NC(=O)CCN4CCCC4)cc3c1)C(=O)N(CCCN1CCCCC1)C2=O,24,5 ×10⁷ /M,Active,60,Dose-dependent effect,Dose-dependent effect,8,Dose-dependent effect,9.9,Kb (Nucleic Acid [3]): 6 ×10⁵ /M; Activity (Nucleic Acid [4]): inactive; inhibition [8]: 26%; inhibition [9]: Active; IC50 (NIH3T3 [10]): 43.3 µM
O=C(CCN1CCCC1)Nc1cc2c3c(cc(NC(=O)CCN4CCCC4)cc3c1)C(=O)N(CCN1CCCC1)C2=O,12,–,–,–,–,–,–,–,–,–
O=C(CCN1CCCC1)Nc1cc2c3c(cc(NC(=O)CCN4CCCC4)cc3c1)C(=O)N(CCCN1CCOCC1)C2=O,10,4 ×10⁵ /M,Active,60,Dose-dependent effect,Dose-dependent effect,34.7,Dose-dependent effect,40.3,IC50 (NIH3T3 [10]): 4.6 µM; inhibition [11]: Active; inhibition [12]: Active
O=C(CCN1CCCC1)Nc1cc2c3c(cc(NC(=O)CCN4CCCC4)cc3c1)C(=O)N(CCCN1CCCC1)C2=O,30,2 ×10⁷ /M,Active,60,Dose-dependent effect,Dose-dependent effect,1.5,Dose-dependent effect,5.2,Kb (Nucleic Acid [3]): 5 ×10⁵ /M; Activity (Nucleic Acid [4]): inactive; Kb (Nucleic Acid [13]): 5 ×10⁵ /M; inhibition [8]: 50%; Activity (NIH3T3 [14]): Non-toxic; inhibition [15]: inactive
O=C(CCN1CCCC1)Nc1cc2c3c(cc(NC(=O)CCN4CCCC4)cc3c1)C(=O)N(CCN1CCCCC1)C2=O,9,–,–,–,–,–,–,–,–,–
CN(C)CCN1C(=O)c2cc(NC(=O)CCN3CCCC3)cc3cc(NC(=O)CCN4CCCC4)cc(c23)C1=O,6,–,–,–,–,–,–,–,–,–
O=C(CCN1CCCC1)Nc1cc2c3c(cc(NC(=O)CCN4CCCC4)cc3c1)C(=O)N(CCCN1CCN(C(=O)CCN3CCCC3)CC1)C2=O,9,–,–,–,–,–,–,–,–,–
O=C(CCN1CCCC1)Nc1cc2c3c(cc(NC(=O)CCN4CCCC4)cc3c1)C(=O)N(CCN1CCN(C(=O)CCN3CCCC3)CC1)C2=O,7,–,–,–,–,–,–,–,–,–
